Data from ChEMBL document CHEMBL1806459, “Discovery of N-(1-ethylpropyl)-[3-methoxy-5-(2-methoxy-4-trifluoromethoxyphenyl)-6-methyl-pyrazin-2-yl]amine 59 (NGD 98-2): an orally active corticotropin releasing factor-1 (CRF-1) receptor antagonist” (J Med Chem, 2011).
Active and inactive are the calls of the source. The rule behind the calls is not given here.

Columns and labels:
[1] = biological target: 5-hydroxytryptamine receptor 2A (Homo sapiens) (UniProt P28223); test: Inhibition of Serotonin 5HT2A receptor at 4 uM
Summary of the method: (§1)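 Single-concentration screen within a 69-target selectivity panel. The test concentration was 4 μM, a level set by the compound's limited aqueous solubility.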

Rattus norvegicus [2] = test: Toxicity in Sprague-Dawley rat assessed as effect on horizontal movement at 10 mg/kg, po measured after 3 hrs for 1 hr; format: organism-based; parameters: dose 10 mg/kg, route oral; conditions: in vivo
Summary of the method: (§2)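 Rats not habituated to the test environment, dosed orally at 3, 10 and 30 mg/kg. Spontaneous locomotor activity recorded after dosing: horizontal activity as movement time, plus vertical activity (rearing). Test run to exclude sedation.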

[3] = Inhibition of KV channel at 4 uM
Summary of the method: (§3)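 Selectivity panel of 69 targets, test compound at 4 μM, a level set by aqueous solubility limits; percent inhibition recorded per target.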

Rattus norvegicus [4] = test: Oral bioavailability in rat at 10 mg/kg; format: ADME, organism-based; conditions: in vivo
Summary of the method: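 Rat pharmacokinetics: compounds given iv (1 or 3 mg/kg) and po (5 or 10 mg/kg) in 2% Vitamin E TPGS (tocopheryl polyethylene glycol 1000 succinate). Plasma sampled over 24 h for Cmax, Tmax, AUC0–24 h, T1/2, clearance, Vss and oral bioavailability. Brain to plasma ratio also measured.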

[5] = Inhibition of diltiazem calcium channel at 4 uM; summary of the method: as §1
[6] = Inhibition of KATP channel at 4 uM; summary of the method: as §3
Rattus norvegicus [7] = test: Antihyperlocomotion activity in Wistar rat assessed as decrease in CRF-induced hyperlocomotion at 30 mg/kg, po administered 3 hrs before CRF challenge measured after 1 hr; format: functional, organism-based; parameters: dose 30 mg/kg
Summary of the method: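 Rats received 0.3 μg CRF intracerebroventricularly, with oral pretreatment 3 h before in vehicle TPGS. Readout was movement time (locomotor activity), compared against TPGS/CRF controls.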

[8] = Half life in rat microsomes; format: ADME, Microsome
Summary of the method: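 Stability in human or rat liver microsomes; half-life (T1/2, min) of compound turnover reported.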

[9] = biological target: Sodium-dependent noradrenaline transporter (Homo sapiens) (UniProt P23975); test: Inhibition of norepinephrine transporter at 4 uM; summary of the method: as §1
Rattus norvegicus [10] = test: Toxicity in Sprague-Dawley rat assessed as effect on horizontal movement at 3 mg/kg, po measured after 3 hrs for 1 hr; format: organism-based; parameters: dose 3 mg/kg, route oral; conditions: in vivo; summary of the method: as §2
Rattus norvegicus [11] = test: Toxicity in Sprague-Dawley rat assessed as effect on vertical activity at 30 mg/kg, po measured after 3 hrs for 1 hr; format: organism-based; parameters: dose 30 mg/kg, route oral; conditions: in vivo; summary of the method: as §2
Rattus norvegicus [12] = test: Toxicity in Sprague-Dawley rat assessed as effect on vertical activity at 3 mg/kg, po measured after 3 hrs for 1 hr; format: organism-based; parameters: dose 3 mg/kg, route oral; conditions: in vivo; summary of the method: as §2
[13] = biological target: Cannabinoid receptor 1 (Homo sapiens) (UniProt P21554); test: Inhibition of cannabinoid CB1 receptor at 4 uM; summary of the method: as §1
Rattus norvegicus [14] = test: AUC (0 to 24 hrs) in rat at 1 mg/kg, iv; format: ADME, organism-based, Plasma; parameters: time < 24 hr, dose 1 mg/kg, route intravenous; conditions: in vivo
Summary of the method: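 Rat PK, intravenous arm of a paired iv/po study. Dosed in 2% Vitamin E TPGS (tocopheryl polyethylene glycol 1000 succinate). Parameters derived from plasma: Cmax, AUC0–24 h, terminal T1/2.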

Sequence of 5-hydroxytryptamine receptor 2A (Homo sapiens) (P28223 whole entry): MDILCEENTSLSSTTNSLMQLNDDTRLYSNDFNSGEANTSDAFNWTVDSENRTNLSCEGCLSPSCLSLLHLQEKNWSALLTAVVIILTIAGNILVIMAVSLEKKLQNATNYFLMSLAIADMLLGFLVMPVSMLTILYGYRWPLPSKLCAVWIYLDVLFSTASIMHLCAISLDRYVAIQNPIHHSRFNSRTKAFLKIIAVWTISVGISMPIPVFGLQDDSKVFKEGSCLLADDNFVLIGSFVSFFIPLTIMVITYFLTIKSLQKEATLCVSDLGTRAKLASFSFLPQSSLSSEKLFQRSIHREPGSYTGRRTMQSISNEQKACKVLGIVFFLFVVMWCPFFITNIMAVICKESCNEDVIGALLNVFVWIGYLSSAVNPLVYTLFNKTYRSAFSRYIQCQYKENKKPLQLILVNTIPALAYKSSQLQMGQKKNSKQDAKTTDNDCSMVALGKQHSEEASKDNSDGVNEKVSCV
Sequence of Cannabinoid receptor 1 (Homo sapiens) (P21554 whole entry): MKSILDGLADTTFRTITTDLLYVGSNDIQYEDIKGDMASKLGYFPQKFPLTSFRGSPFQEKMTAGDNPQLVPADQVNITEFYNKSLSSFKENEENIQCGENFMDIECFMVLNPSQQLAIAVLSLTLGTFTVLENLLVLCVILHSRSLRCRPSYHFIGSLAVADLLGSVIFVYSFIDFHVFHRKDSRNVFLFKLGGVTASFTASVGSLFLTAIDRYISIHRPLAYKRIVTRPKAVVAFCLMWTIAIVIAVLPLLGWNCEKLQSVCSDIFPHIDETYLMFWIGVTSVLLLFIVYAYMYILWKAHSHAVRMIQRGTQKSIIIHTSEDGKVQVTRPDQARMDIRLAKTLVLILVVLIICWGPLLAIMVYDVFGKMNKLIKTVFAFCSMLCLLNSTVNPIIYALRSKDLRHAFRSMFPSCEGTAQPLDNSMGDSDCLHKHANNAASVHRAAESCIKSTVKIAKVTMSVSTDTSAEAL
Sequence of Sodium-dependent noradrenaline transporter (Homo sapiens) (P23975 whole entry): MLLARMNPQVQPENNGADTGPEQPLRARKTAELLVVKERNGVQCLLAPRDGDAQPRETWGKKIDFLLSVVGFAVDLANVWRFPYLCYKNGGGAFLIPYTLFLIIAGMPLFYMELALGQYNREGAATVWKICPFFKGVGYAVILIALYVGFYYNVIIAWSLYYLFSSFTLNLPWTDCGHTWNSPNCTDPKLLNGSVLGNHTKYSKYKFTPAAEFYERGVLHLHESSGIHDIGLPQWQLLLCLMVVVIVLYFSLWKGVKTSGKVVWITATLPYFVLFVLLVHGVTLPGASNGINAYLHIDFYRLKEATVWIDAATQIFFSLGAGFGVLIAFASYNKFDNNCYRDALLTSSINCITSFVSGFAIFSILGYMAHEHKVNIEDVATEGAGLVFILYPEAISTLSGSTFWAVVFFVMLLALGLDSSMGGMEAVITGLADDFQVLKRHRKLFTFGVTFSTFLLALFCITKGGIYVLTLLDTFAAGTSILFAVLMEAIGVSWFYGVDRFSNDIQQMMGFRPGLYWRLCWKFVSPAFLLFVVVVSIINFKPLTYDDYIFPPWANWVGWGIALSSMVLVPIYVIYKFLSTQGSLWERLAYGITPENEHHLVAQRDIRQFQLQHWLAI

- inhibition [1]: > 16%
- inhibition [3]: > 16%
- F (Rattus norvegicus [4]): 45%
- inhibition [5]: > 16%
- inhibition [6]: > 16%
- half-life [8]: 2 h
- inhibition [9]: > 16%
- inhibition [13]: > 16%
- AUC (Rattus norvegicus [14]): 4499 ng·h/mL
Compound: CCC(CC)Nc1nc(C)c(-c2ccc(OC(F)(F)F)cc2OC)nc1OC
- Activity (Rattus norvegicus [2]): Non-toxic
- Activity (Rattus norvegicus [7]): Active
- Activity (Rattus norvegicus [10]): Non-toxic
- Activity (Rattus norvegicus [11]): Non-toxic
- Activity (Rattus norvegicus [12]): Non-toxic
